Results from ChEMBL document CHEMBL3297648, “Diterpenoids from the Chinese liverwort Heteroscyphus tener and their antiproliferative effects” (J Nat Prod, 2014).
Calls of active or inactive are those of the source. The calls are words filed in the database; no cut-off is given here.

What was measured:
[1] = Cell cycle arrest in human PC3 cells assessed as accumulation at G2/M phase at 10 uM after 24 hrs by propidium iodide staining based flow cytometry (reference value: 10.43%); format: functional; details: PC-3
[2] = target: Serine/threonine-protein kinase ATR (Homo sapiens) (UniProt Q13535); experiment: Activation of ATR in human DU145 cells assessed as ChK1 phosphorylation at Ser296 at 20 uM after 12 hrs by western blot analysis; format: cell-based; details: DU-145
Serine/threonine-protein kinase ATR (Homo sapiens), sequence (Q13535 whole entry, looked up): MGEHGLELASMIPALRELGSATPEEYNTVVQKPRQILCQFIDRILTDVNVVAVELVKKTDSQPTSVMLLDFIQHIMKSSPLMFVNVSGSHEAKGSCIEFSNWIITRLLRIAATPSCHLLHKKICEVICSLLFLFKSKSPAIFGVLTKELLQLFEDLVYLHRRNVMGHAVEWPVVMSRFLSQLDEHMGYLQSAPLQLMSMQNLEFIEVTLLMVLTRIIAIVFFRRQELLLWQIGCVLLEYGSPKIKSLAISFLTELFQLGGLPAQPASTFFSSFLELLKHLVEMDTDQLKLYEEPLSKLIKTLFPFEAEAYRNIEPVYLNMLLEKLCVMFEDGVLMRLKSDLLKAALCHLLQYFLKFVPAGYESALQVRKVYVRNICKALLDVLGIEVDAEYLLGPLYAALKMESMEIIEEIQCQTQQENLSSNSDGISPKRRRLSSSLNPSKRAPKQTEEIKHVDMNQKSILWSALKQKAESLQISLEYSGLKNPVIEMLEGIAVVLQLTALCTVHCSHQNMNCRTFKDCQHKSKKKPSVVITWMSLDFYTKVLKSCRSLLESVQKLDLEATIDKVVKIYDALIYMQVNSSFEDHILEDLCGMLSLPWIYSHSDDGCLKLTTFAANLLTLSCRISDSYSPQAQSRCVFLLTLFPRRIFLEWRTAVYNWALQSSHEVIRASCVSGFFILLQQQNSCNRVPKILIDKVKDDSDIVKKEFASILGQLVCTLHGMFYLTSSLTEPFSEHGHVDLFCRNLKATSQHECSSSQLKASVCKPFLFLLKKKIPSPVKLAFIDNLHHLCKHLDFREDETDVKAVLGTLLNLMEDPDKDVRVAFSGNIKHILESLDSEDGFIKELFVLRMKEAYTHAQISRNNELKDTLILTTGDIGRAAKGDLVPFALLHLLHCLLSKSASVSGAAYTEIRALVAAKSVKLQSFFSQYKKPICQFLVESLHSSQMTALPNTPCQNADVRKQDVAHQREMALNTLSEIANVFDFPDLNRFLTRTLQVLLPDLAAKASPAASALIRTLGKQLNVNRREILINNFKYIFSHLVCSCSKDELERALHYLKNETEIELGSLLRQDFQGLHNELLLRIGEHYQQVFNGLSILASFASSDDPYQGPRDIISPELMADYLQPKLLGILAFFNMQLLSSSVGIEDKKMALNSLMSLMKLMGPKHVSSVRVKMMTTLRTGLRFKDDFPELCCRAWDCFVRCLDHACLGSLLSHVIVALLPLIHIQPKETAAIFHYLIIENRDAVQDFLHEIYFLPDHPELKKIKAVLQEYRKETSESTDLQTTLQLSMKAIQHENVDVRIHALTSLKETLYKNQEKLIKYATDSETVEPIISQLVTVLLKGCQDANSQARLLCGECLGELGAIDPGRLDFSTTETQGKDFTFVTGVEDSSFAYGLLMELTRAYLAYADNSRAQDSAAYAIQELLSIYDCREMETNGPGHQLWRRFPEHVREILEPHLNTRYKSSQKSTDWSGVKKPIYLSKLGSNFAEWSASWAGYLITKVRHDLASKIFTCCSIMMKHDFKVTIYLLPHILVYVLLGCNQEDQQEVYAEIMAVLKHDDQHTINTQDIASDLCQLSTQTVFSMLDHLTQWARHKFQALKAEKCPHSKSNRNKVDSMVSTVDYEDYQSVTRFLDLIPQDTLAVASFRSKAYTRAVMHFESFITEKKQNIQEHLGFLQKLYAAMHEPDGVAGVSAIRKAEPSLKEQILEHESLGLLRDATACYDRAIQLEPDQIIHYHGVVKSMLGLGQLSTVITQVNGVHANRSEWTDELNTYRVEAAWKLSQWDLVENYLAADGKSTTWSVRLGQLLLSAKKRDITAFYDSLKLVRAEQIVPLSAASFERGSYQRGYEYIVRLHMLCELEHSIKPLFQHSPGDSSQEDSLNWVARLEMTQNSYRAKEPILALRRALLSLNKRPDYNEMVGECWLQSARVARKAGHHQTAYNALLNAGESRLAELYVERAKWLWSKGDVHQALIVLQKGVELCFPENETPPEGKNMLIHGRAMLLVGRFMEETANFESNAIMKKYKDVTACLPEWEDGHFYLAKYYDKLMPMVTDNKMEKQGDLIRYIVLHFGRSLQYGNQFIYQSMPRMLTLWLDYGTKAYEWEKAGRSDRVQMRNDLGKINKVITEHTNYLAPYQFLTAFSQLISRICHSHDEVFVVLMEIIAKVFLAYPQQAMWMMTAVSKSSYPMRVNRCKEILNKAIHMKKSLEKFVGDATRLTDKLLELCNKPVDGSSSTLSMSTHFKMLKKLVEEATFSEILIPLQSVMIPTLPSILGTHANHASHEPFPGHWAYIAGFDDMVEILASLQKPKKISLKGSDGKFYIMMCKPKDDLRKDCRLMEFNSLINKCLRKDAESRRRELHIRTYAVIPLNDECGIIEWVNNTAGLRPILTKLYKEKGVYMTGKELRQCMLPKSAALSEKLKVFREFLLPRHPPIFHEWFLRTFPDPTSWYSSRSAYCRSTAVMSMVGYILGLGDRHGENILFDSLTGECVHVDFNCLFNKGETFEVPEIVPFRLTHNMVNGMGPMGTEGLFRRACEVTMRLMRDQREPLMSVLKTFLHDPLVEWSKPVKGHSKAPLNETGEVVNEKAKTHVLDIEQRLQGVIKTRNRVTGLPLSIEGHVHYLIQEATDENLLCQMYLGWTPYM
Method in brief: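 Cells treated at 20 μM for various times, lysed in RIPA buffer with protease/phosphatase inhibitors, protein quantified by BCA. Equal protein run on 12% SDS-PAGE, transferred to nitrocellulose, blocked 1 h in 5% milk/TBST, primary antibodies overnight at 4 °C, secondary 1:2000 for 45 min, ECL detection on film. GAPDH used as loading control.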

[3] = Decrease in Cdk4 protein expression in human PC3 cells after 2 to 48 hrs by western blot analysis; format: functional, cell-based; details: PC-3
Method in brief: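 Western blot of cyclin D1, cyclin E, Cdk4 and p21 in PC3 and DU145 lysates. Lysis in RIPA buffer plus protease inhibitors, BCA quantification, 12% SDS-PAGE, nitrocellulose transfer, milk block, primaries overnight at 4 °C, secondary 1:2000 for 45 min, ECL read-out. GAPDH served as loading control.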

DU-145 = experiment: Induction of apoptosis in human DU145 cells at 20 uM by Annexin V-FITC/propidium iodide staining based flow cytometry; format: functional, cell-based; details: TDE = time-dependent effect
Method in brief: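 Cells seeded in 6-well plates for 24 h, then given 20 μM for the stated times. Cells were trypsinized, PBS-washed, stained with annexin V-FITC/PI, and analysed immediately by flow cytometry. Means ± SD of three independent experiments; Student's t test against untreated control.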

[4] = Cell cycle arrest in human PC3 cells assessed as accumulation at G0/G1 phase at 20 uM after 24 hrs by propidium iodide staining based flow cytometry (reference value: 66.57%); format: functional; details: PC-3

Activity [2]: Active
SMILES: C=C[C@@](C)(O)CC[C@@H]1C(C)=CC[C@@H]2C(C)(C)CCC[C@@]12C
Activity [1]: 11.1% | inhibition [3]: Active | Activity (DU-145): tde | Activity [4]: 82.5%
